Screens deposited in PubChem BioAssay by Sanford-Burnham Center for Chemical Genomics.
Apaf-1 act = activators of human Apaf-1 apoptosome, primary screen, biochemical, DEVD-Rh110 fluorescence, uHTS | 330,000 tested, 0.31% active | Apoptotic protease-activating factor 1 (Homo sapiens), O14727 | activity change, negative = activation, % at 20 µM | Apaf-1 apoptosome caspase-3 activation; hits give low values;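 active = activity change at or below -40% at 20 µM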
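Schedule: 30 min preincubation, 50 min reaction, room temperature / System: biochemical Apaf-1 apoptosome reconstitution / Medium: 20 mM HEPES pH 7.5 with CHAPS, BSA / Evaluation: Caspase-3 cleavage activity downstream of Apaf-1 activation / Detection: Caspase-3-released Rh110 fluorescence, 540 nm emission, 480 nm excitation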
Rh110 interf act = Rh110 fluorescence interference by putative Apaf-1 activators, confirmation, artefact control for Apaf-1 activator project, biochemical, 20 µM | shares compounds with Apaf-1 act | quenched caspase reaction, Ex480/Em540 | fluorescence interference (activity change), % at 20 µM, hits read low | 980 tested, under 10 active | AID 504616, 2011;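 active = mean activity change at or below -40% when tested at 20 µM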
Apaf-1 act conf = Apaf-1 activators, single-dose retest, confirmation, biochemical, fluorescence, DEVD-Rh110, 20 µM. activity change, negative = activation, % at 20 µM. 980 tested, 5% active. shares compounds with Apaf-1 act. reconstituted apoptosome caspase-3 activity; hits give low values. AID 504617, 2011;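 active = mean activity change at or below -40%, meaning activation of 40% or more, at 20 µM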
Apaf1 act interf = fluorescence interference of Apaf-1 activator hits, dose response, artefact control for Apaf-1 activator project; shares compounds with Apaf-1 act; fluorescence interference counterscreen, Apaf-1 activator assay; EC50, µM; 55 tested, under 10 active; AID 588592, 2011; call rule not given here
Starred values were filed as active, the others as inactive; . = no result given. A selection follows.

SMILES | Apaf-1 act | Rh110 interf act | Apaf-1 act conf | others
Cc1cc2cc(CNC(=O)c3ccc(S(=O)(=O)N(C)C)cc3)ccc2n1C | 45 | . | .
CCCC(=Nc1ccc(N)cc1)C1=C(O)C(C(=O)OC)C(C)(C)CC1=O (stereo unspecified) | 67 | . | .
COc1ccc(CN2CCN(C(c3ccc(F)cc3)c3ccc(F)cc3)CC2)c(OC)c1OC | 48 | . | .
COc1ccc(S(=O)(=O)N/N=C\c2ccc3c(c2)OCO3)c(OC)c1 | -120* | 0 | 6
CCN(CC)C(=O)[C@H]1CC(CC(=O)NC/C=C(\C)CCC=C(C)C)C(=O)N2CCc3c([nH]c4ccc(OC)cc34)[C@]12C (stereo partly specified) | 42 | . | .
N#C/C(=C/c1ccc(OCc2ccc(C(=O)O)cc2)c(Br)c1)c1cccc(F)c1 | -335* | . | .
O=C1C(c2ccccc2)=[N+]([O-])c2ccccc21 | 85 | . | .
Cc1cccc(N2CCN(C(=O)c3cc4cc(F)ccc4[nH]3)CC2)c1C | 42 | . | .
CCC[C@@H](CN1CCC[C@H]1CN1C(N)=NC[C@@H]1Cc1ccccc1)N1C[C@@H]([C@H](C)CC)N(CCc2ccc(Cl)c(Cl)c2)C1=N | 67 | . | .
CCCOc1ccc(N)cc1N | 91 | . | .
O=C(NC1(O)C(=O)c2ccccc2C1=O)c1ccc(C(F)(F)F)cc1 | 96 | . | .
CCN(CC)C(=O)Cn1cc(S(=O)(=O)CC(=O)N2CCOCC2)c2ccccc21 | -56* | 12 | 12
COC1=C(N)C(=O)c2nc(-c3nc(C(=O)O)c(C)c(-c4ccc(OC)c(OC)c4O)c3N)ccc2C1=O | 84 | . | .
O=C1O/C(=C\C(=O)N2CCOCC2)c2ccccc21 | -141* | 2 | 0
CCCNC(=O)c1ccc(SC)cc1OC | -174* | 9 | 5
CN(C)c1cccc2cccc(N(C)C)c12 | 89 | . | .
Nc1ccc(N2CCCCCC2)cc1 | 93 | . | .
CN1C(C(=O)NCC2CC2)CC2Cn3c(nc4cc5ccccc5cc43)C21 (stereo unspecified) | 41 | . | .
C=C(C)C(=O)Nc1cccc(C2=NOC3(C2)C[C@H](C(N)=O)N(C(=O)c2ccccc2C(=O)c2ccccc2)C3)c1 (stereo partly specified) | -270* | 6 | -125* | Apaf1 act interf=>100
COc1ccc(C(CNC(=O)c2cccn2C)N2CCOCC2)cc1 (stereo unspecified) | 47 | . | .
COc1ccc([N+](=O)[O-])cc1NC1C2CC3CC(C2)CC1C3 (stereo unspecified) | -522* | 9 | 12
COc1ccc(C(C[N+](=O)[O-])c2c(C)[nH]n(-c3ccccc3)c2=O)cc1 (stereo unspecified) | 96 | . | .
CC(C)n1ncc2c(C(=O)Nc3ccc(S(N)(=O)=O)cc3)cc(C3CC3)nc21 | 75 | . | .
CCN(Cc1ccccc1)C(=O)c1cccc(S(=O)(=O)N2CCN(c3ccc(F)cc3)CC2)c1 | 42 | . | .
Nc1cccc2nsnc12 | 68 | . | .
SMILES | Apaf-1 act | Rh110 interf act | Apaf-1 act conf | others
Oc1ccc2ccccc2c1C=NC12CN3CCN(CN(C3)C1)C2 | 90 | . | .
COc1ccc(-c2noc(-c3ccccc3C(=O)NCc3ccco3)n2)cc1OC | -324* | 4 | -4
CCN(CC)c1nc(N)c2c(N)nc(OC)cc2c1C#N | 46 | . | .
COc1ccc(-c2nc(-c3ccc(Br)o3)no2)cc1OC | -45* | 7 | 17
N#CC(c1nc2ccccc2nc1N1CCCC1)S(=O)(=O)c1ccccc1 (stereo unspecified) | 64 | . | .
C#CCOCCOCCOCCNc1nc(N2CCN(C(=O)C([C@@H](C)O)n3cc([C@@H](N)CCCCN)nn3)CC2)nc(N2CCN(C(=O)[C@H](CCCN=C(N)N)n3cc(C(N)[C@@H](C)CC)nn3)CC2)n1 (stereo partly specified) | 46 | . | .
COc1ccc(-c2cc(C)no2)cc1S(=O)(=O)NCCc1ccco1 | -382* | 5 | -1
Cc1ccc(NC2=C(N3CCCCC3)C(=O)c3ccccc3C2=O)cc1 | 81 | . | .
COc1ccccc1CCn1c(N)c(C#N)c2nc3ccccc3nc21 | 40 | . | .
N#Cc1nc(-c2ccc(OCc3ccc(Cl)cc3)cc2)oc1N1CCC(C(N)=O)CC1 | -82* | 2 | -96* | Apaf1 act interf=>100
CC(C(O)c1ccc(O)cc1)N1CCC(Cc2ccccc2)CC1 (stereo unspecified) | 2 | . | .
